Columns and labels:
Assay type in all cases: functional
Candida albicans = assay: Antimicrobial activity against Candida albicans at 1 to 5 ug/ml by agar well diffusion method
Outline: (§1)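 Agar well diffusion against bacteria and fungi. Inhibition zone is scored beyond the control: ++ 0.6–1.0 cm, + 0.1–0.5 cm, 0 no inhibition.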

Staphylococcus aureus = assay: Antimicrobial activity against Staphylococcus aureus at 1 to 5 ug/ml by agar well diffusion method; outline: as §1
Pseudomonas aeruginosa = assay: Antimicrobial activity against Pseudomonas aeruginosa at 1 to 5 ug/ml by agar well diffusion method; outline: as §1
Bacillus subtilis = assay: Antimicrobial activity against Bacillus subtilis at 1 to 5 ug/ml by agar well diffusion method; outline: as §1
Escherichia coli = assay: Antimicrobial activity against Escherichia coli at 1 to 5 ug/ml by agar well diffusion method; outline: as §1
MOLT-4 = assay: Growth inhibition of human MOLT4 cells assessed as cell growth at 1 M after 48 hrs by sulforhodamine B assay; parameters: scale not given: the % may be the effect or the level left
Outline: (§2)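 NCI 60-cell screen at a single high dose. Cells are grown in RPMI 1640 with 5% FBS and 2 mM L-glutamine, then plated at 5000–40,000 cells/well and held 24 h at 37 °C in 5% CO2 at 100% humidity. Drug is then added and plates are incubated another 48 h, with SRB staining as read-out. Results are given as growth percent (100 = no inhibition, 0 = no net growth, negative = lethality).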

HOP-92 = assay: Growth inhibition of human HOP92 cells assessed as cell growth at 1 M after 48 hrs by sulforhodamine B assay; parameters: scale not given: the % may be the effect or the level left; outline: as §2
NCI-H226 = assay: Growth inhibition of human NCI-H226 cells assessed as cell growth at 1 M after 48 hrs by sulforhodamine B assay; parameters: scale not given: the % may be the effect or the level left; outline: as §2
NCI-H322M = assay: Growth inhibition of human NCI-H322M cells assessed as cell growth at 1 M after 48 hrs by sulforhodamine B assay; parameters: scale not given: the % may be the effect or the level left; outline: as §2
NCI-H460 = assay: Growth inhibition of human NCI-H460 cells assessed as cell growth at 1 M after 48 hrs by sulforhodamine B assay; parameters: scale not given: the % may be the effect or the level left; outline: as §2
HCT-116 = assay: Growth inhibition of human HCT116 cells assessed as cell growth at 1 M after 48 hrs by sulforhodamine B assay; parameters: scale not given: the % may be the effect or the level left; outline: as §2
HCT-15 = assay: Growth inhibition of human HCT15 cells assessed as cell growth at 1 M after 48 hrs by sulforhodamine B assay; parameters: scale not given: the % may be the effect or the level left; outline: as §2
HT-29 = assay: Growth inhibition of human HT-29 cells assessed as cell growth at 1 M after 48 hrs by sulforhodamine B assay; parameters: scale not given: the % may be the effect or the level left; outline: as §2
SF-268 = assay: Growth inhibition of human SF268 cells assessed as cell growth at 1 M after 48 hrs by sulforhodamine B assay; parameters: scale not given: the % may be the effect or the level left
Outline: (§3)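 NCI 60-cell panel screen, single dose (1.0 M as printed). Cells grown in RPMI 1640 with 5% fetal bovine serum and 2 mM L-glutamine, seeded at 5000–40,000 cells/well, preincubated 24 h at 37 °C in 5% CO2 at 100% humidity, then exposed to compound for 48 h. Sulforhodamine B staining read-out. Result given as growth percent: 100 = no inhibition, 0 = no net growth, negative = lethality.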

SF-539 = assay: Growth inhibition of human SF539 cells assessed as cell growth at 1 M after 48 hrs by sulforhodamine B assay; parameters: scale not given: the % may be the effect or the level left; outline: as §3
SNB-19 = assay: Growth inhibition of human SNB19 cells assessed as cell growth at 1 M after 48 hrs by sulforhodamine B assay; parameters: scale not given: the % may be the effect or the level left; outline: as §3
SNB-75 = assay: Growth inhibition of human SNB75 cells assessed as cell growth at 1 M after 48 hrs by sulforhodamine B assay; parameters: scale not given: the % may be the effect or the level left; outline: as §3
U-251 = assay: Growth inhibition of human U251 cells assessed as cell growth at 1 M after 48 hrs by sulforhodamine B assay; parameters: scale not given: the % may be the effect or the level left; outline: as §3
Malme-3M = assay: Growth inhibition of human MALME-3M cells assessed as cell growth at 1 M after 48 hrs by sulforhodamine B assay; parameters: scale not given: the % may be the effect or the level left; outline: as §2
M14 = assay: Growth inhibition of human M14 cells assessed as cell growth at 1 M after 48 hrs by sulforhodamine B assay; parameters: scale not given: the % may be the effect or the level left; outline: as §2
MDA-MB-435 = assay: Growth inhibition of human MDA-MB-435 cells assessed as cell growth at 1 M after 48 hrs by sulforhodamine B assay; parameters: scale not given: the % may be the effect or the level left; outline: as §2
SK-MEL-28 = assay: Growth inhibition of human SK-MEL-28 cells assessed as cell growth at 1 M after 48 hrs by sulforhodamine B assay; parameters: scale not given: the % may be the effect or the level left; outline: as §3
UACC-62 = assay: Growth inhibition of human UACC62 cells assessed as cell growth at 1 M after 48 hrs by sulforhodamine B assay; parameters: scale not given: the % may be the effect or the level left; outline: as §3
SK-OV-3 = assay: Growth inhibition of human SKOV3 cells assessed as cell growth at 1 M after 48 hrs by sulforhodamine B assay; parameters: scale not given: the % may be the effect or the level left; outline: as §3
786-0 = assay: Growth inhibition of human 786-0 cells assessed as cell growth at 1 M after 48 hrs by sulforhodamine B assay; parameters: scale not given: the % may be the effect or the level left; outline: as §2
A498 = assay: Growth inhibition of human A498 cells assessed as cell growth at 1 M after 48 hrs by sulforhodamine B assay; parameters: scale not given: the % may be the effect or the level left; outline: as §2
RXF 393 = assay: Growth inhibition of human RXF393 cells assessed as cell growth at 1 M after 48 hrs by sulforhodamine B assay; parameters: scale not given: the % may be the effect or the level left; outline: as §3
SN12C = assay: Growth inhibition of human SN12C cells assessed as cell growth at 1 M after 48 hrs by sulforhodamine B assay; parameters: scale not given: the % may be the effect or the level left; outline: as §3
TK-10 = assay: Growth inhibition of human TK10 cells assessed as cell growth at 1 M after 48 hrs by sulforhodamine B assay; parameters: scale not given: the % may be the effect or the level left; outline: as §3
DU-145 = assay: Growth inhibition of human DU145 cells assessed as cell growth at 1 M after 48 hrs by sulforhodamine B assay; parameters: scale not given: the % may be the effect or the level left; outline: as §2
MCF7 = assay: Growth inhibition of human MCF7 cells assessed as cell growth at 1 M after 48 hrs by sulforhodamine B assay; parameters: scale not given: the % may be the effect or the level left; outline: as §2
MDA-MB-231 = assay: Growth inhibition of human MDA-MB-231 cells assessed as cell growth at 1 M after 48 hrs by sulforhodamine B assay; parameters: scale not given: the % may be the effect or the level left; outline: as §2
BT-549 = assay: Growth inhibition of human BT549 cells assessed as cell growth at 1 M after 48 hrs by sulforhodamine B assay; parameters: scale not given: the % may be the effect or the level left; outline: as §2
Rattus norvegicus [1] = assay: Effect on circulating testosterone and dihydrotestosterone level in sc dosed Sprague-Dawley rat by radioimmunoassay
Outline: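 Rats were given a range of doses of the 5α-reductase inhibitors. Serum testosterone and DHT were measured by radioimmunoassay with specific antisera, without prior chromatography. Serum (0.5 mL) was extracted with 2 mL peroxide-free diethyl ether by shaking for 60 s. Levels were compared with vehicle-treated controls, and ED50 was derived.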

Rattus norvegicus [2] = assay: Effect on circulating testosterone and dihydrotestosterone level in sc dosed Sprague-Dawley rat by radioimmunoassay relative to anastrozole
Outline: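 Serum testosterone and DHT were measured by RIA in ether extracts of serum (0.5 mL serum, 2 mL diethyl ether, 60 s shaking), without chromatography, in rats dosed at several levels. Relative potency is the ED50 of anastrozole divided by the ED50 of the test agent, where ED50 is the dose giving 50% of the pharmacological response.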

Aspergillus fumigatus = assay: Antimicrobial activity against Aspergillus fumigatus at 1 to 5 ug/ml by agar well diffusion method; outline: as §1
Penicillium italicum = assay: Antimicrobial activity against Penicillium italicum at 1 to 5 ug/ml by agar well diffusion method; outline: as §1

Cc1ccc(N/N=C(\C(=O)c2ccc(Cl)cc2)c2nc(C)cc(=O)[nH]2)cc1
diameter of the inhibition zone (DIZ) (Candida albicans): 0 cm
diameter of the inhibition zone (DIZ) (Staphylococcus aureus): 0 cm
diameter of the inhibition zone (DIZ) (Pseudomonas aeruginosa): 0 cm
diameter of the inhibition zone (DIZ) (Bacillus subtilis): 0 cm
diameter of the inhibition zone (DIZ) (Escherichia coli): 0.6 cm
Activity (MOLT-4): 98.62%
Activity (HOP-92): 90.99%
Activity (NCI-H226): 107.41%
Activity (NCI-H322M): 106.17%
Activity (NCI-H460): 105.3%
Activity (HCT-116): 86.94%
Activity (HCT-15): 110.86%
Activity (HT-29): 110.66%
Activity (SF-268): 107.28%
Activity (SF-539): 85.29%
Activity (SNB-19): 103.64%
Activity (SNB-75): 115.66%
Activity (U-251): 103.37%
Activity (Malme-3M): 126.09%
Activity (M14): 82.73%
Activity (MDA-MB-435): 123.17%
Activity (SK-MEL-28): 117.97%
Activity (UACC-62): 90.8%
Activity (SK-OV-3): 115.86%
Activity (786-0): 82.91%
Activity (A498): 107.77%
Activity (RXF 393): 40.73%
Activity (SN12C): 99.97%
Activity (TK-10): 136.08%
Activity (DU-145): 102.09%
Activity (MCF7): 91.01%
Activity (MDA-MB-231): 95.9%
Activity (BT-549): 117.79%
ED50 (Rattus norvegicus [1]): 0.173 µg/kg
Ratio ED50 (Rattus norvegicus [2]): 6.301
diameter of the inhibition zone (DIZ) (Aspergillus fumigatus): 0 cm
diameter of the inhibition zone (DIZ) (Penicillium italicum): 0 cm

Cc1cc(=O)[nH]c(/C(=N/Nc2ccccc2)C(=O)c2ccc(Cl)cc2)n1
diameter of the inhibition zone (DIZ) (Candida albicans): 0 cm
diameter of the inhibition zone (DIZ) (Staphylococcus aureus): 0 cm
diameter of the inhibition zone (DIZ) (Pseudomonas aeruginosa): 0 cm
diameter of the inhibition zone (DIZ) (Bacillus subtilis): 0 cm
diameter of the inhibition zone (DIZ) (Escherichia coli): 0.6 cm
Activity (MOLT-4): 39.84%
Activity (HOP-92): 88.71%
Activity (NCI-H226): 108.67%
Activity (NCI-H322M): 107.24%
Activity (NCI-H460): 108.76%
Activity (HCT-116): 86.88%
Activity (HCT-15): 112.06%
Activity (HT-29): 105.27%
Activity (SF-268): 117.24%
Activity (SF-539): 92.33%
Activity (SNB-19): 95.47%
Activity (SNB-75): 128.46%
Activity (U-251): 106.82%
Activity (Malme-3M): 113.86%
Activity (M14): 97.08%
Activity (MDA-MB-435): 107.78%
Activity (SK-MEL-28): 110.14%
Activity (UACC-62): 91.99%
Activity (SK-OV-3): 98.31%
Activity (786-0): 82.24%
Activity (A498): 83.96%
Activity (RXF 393): 28.48%
Activity (SN12C): 93.24%
Activity (TK-10): 65.49%
Activity (DU-145): 104.88%
Activity (MCF7): 90.11%
Activity (MDA-MB-231): 101.67%
Activity (BT-549): 97.44%
ED50 (Rattus norvegicus [1]): 0.211 µg/kg
Ratio ED50 (Rattus norvegicus [2]): 5.166
diameter of the inhibition zone (DIZ) (Aspergillus fumigatus): 0 cm
diameter of the inhibition zone (DIZ) (Penicillium italicum): 0 cm

CC(=O)c1ccc(N/N=C(\C(=O)c2ccc(Cl)cc2)c2nc(C)cc(=O)[nH]2)cc1
diameter of the inhibition zone (DIZ) (Candida albicans): 0 cm
diameter of the inhibition zone (DIZ) (Staphylococcus aureus): 0 cm
diameter of the inhibition zone (DIZ) (Pseudomonas aeruginosa): 0 cm
diameter of the inhibition zone (DIZ) (Bacillus subtilis): 0 cm
diameter of the inhibition zone (DIZ) (Escherichia coli): 0 cm
Activity (MOLT-4): 84.16%
Activity (HOP-92): 97.73%
Activity (NCI-H226): 111%
Activity (NCI-H322M): 100.21%
Activity (NCI-H460): 103.13%
Activity (HCT-116): 90.39%
Activity (HCT-15): 96.72%
Activity (HT-29): 101.59%
Activity (SF-268): 95.91%
Activity (SF-539): 90.87%
Activity (SNB-19): 95.91%
Activity (SNB-75): 91.94%
Activity (U-251): 96.78%
Activity (Malme-3M): 110.47%
Activity (M14): 88.06%
Activity (MDA-MB-435): 95.8%
Activity (SK-MEL-28): 106.93%
Activity (UACC-62): 80.29%
Activity (SK-OV-3): 95.27%
Activity (786-0): 103.17%
Activity (A498): 97.59%
Activity (RXF 393): 94.35%
Activity (SN12C): 95.54%
Activity (TK-10): 120.15%
Activity (DU-145): 95.47%
Activity (MCF7): 89.39%
Activity (MDA-MB-231): 85.96%
Activity (BT-549): 99.42%
ED50 (Rattus norvegicus [1]): 0.698 µg/kg
Ratio ED50 (Rattus norvegicus [2]): 1.562
diameter of the inhibition zone (DIZ) (Aspergillus fumigatus): 0 cm
diameter of the inhibition zone (DIZ) (Penicillium italicum): 0 cm
